Test results taken from ChEMBL document CHEMBL2331546, “The structure of anthracycline derivatives determines their subcellular localization and cytotoxic activity” (ACS Med Chem Lett, 2013).
Activity calls are given as the source filed them. The rule behind the calls is not given here.

Key:
[1] = Cellular uptake in mouse DA-3 cell mitochondria at 10 uM after 30 mins by mitotracker red staining-based confocal microscopic analysis; format: ADME; conditions: da-3, 0.5 h
[2] = Displacement of SYBR from phage lambda DNA by FID assay; set-up: species or system Enterobacteria phage lambda
How it was run: (§1)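 Run at 37 °C; each well held 500 ng phage lambda DNA (48 Kb) with either SYBR safe (final dilution 1:10000) or YOYO-1 (one dye molecule per 40 base pairs) and test compound at up to 40 μM; dye fluorescence displacement gave IC50.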

[3] = Cytotoxicity against human ES2 cells after 24 hrs by XTT assay; format: functional, cell-based; conditions: ES-2, 24 h
How it was run: (§2)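 Cells seeded at ~5 × 10^3 per well, exposed to drug at concentrations up to 60 μM for 24 h; viability read by XTT assay and IC50 values derived.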

MCF7 = test: Cytotoxicity against human MCF7 cells after 24 hrs by XTT assay; format: functional, cell-based; conditions: MCF7, 24 h; how it was run: as §2
[4] = Displacement of YOYO1 from phage lambda DNA by FID assay; set-up: species or system Enterobacteria phage lambda; how it was run: as §1
[5] = Cellular uptake in mouse DA-3 cell nucleus at 10 uM after 30 mins by DRAQ5 deep red staining-based confocal microscopic analysis relative to control; format: ADME; conditions: da-3, 0.5 h
[6] = Cellular uptake in mouse DA-3 cell lysosome at 10 uM after 30 mins by LysoTracker red staining-based confocal microscopic analysis relative to control; format: ADME; conditions: da-3, 0.5 h
[7] = (§3) Cytotoxicity against mouse DA-3 cells assessed as reduction in cell viability at 20 uM after 180 mins by XTT assay relative to control; format: functional
How it was run: (§4)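 DA3 cells incubated with 20 μM anthracycline; XTT viability measured after 60, 120 and 180 min of incubation; percentage cell death expressed relative to untreated control cells (set as 100% viability).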

SK-OV-3 = test: Cytotoxicity against human SKOV3 cells after 24 hrs by XTT assay; format: functional, cell-based; conditions: SK-OV-3, 24 h; how it was run: as §2
[8] = Cellular uptake in mouse DA-3 cell cytoplasm at 10 uM after 30 mins by confocal microscopic analysis; format: ADME, cell-based; conditions: da-3, 0.5 h
[9] = Cytotoxicity against mouse DA-3 cells after 24 hrs by XTT assay; format: functional, cell-based; conditions: DA-3, 24 h; how it was run: as §2
DA-3 [10] = test: Cytotoxicity against mouse DA-3 cells assessed as reduction in cell viability at 20 uM after 60 mins by XTT assay; format: functional, cell-based; how it was run: as §4
[11] = Cellular uptake in mouse DA-3 cell lysosome at 10 uM after 30 mins by LysoTracker green staining-based confocal microscopic analysis relative to control; format: ADME; conditions: da-3, 0.5 h
[12] = Cellular uptake in mouse DA-3 cell mitochondria at 10 uM after 10 hrs by mitotracker red staining-based confocal microscopic analysis; format: ADME; conditions: da-3, 10 h
[13] = Cellular uptake in mouse DA-3 cell nucleus at 10 uM after 10 hrs by DRAQ5 deep red staining-based confocal microscopic analysis; format: ADME; conditions: da-3, 10 h
[14] = Cellular uptake in mouse DA-3 cell lysosome at 10 uM after 10 hrs by LysoTracker green staining-based confocal microscopic analysis; format: ADME; conditions: da-3, 10 h
DA-3 [15] = test: as §3; format: functional; how it was run: as §4
[16] = tested on: Enterobacteria phage lambda; test: Ratio of idarubicin IC50 to compound IC50 for displacement of YOYO1 from phage lambda DNA
[17] = Cytotoxicity against mouse DA-3 cells assessed as reduction in cell viability at 20 uM after 6 hrs by XTT assay relative to control; format: functional
DA-3 [18] = test: Cytotoxicity against mouse DA-3 cells assessed as reduction in cell viability at 20 uM by XTT assay; format: functional, cell-based; how it was run: as §4
[19] = tested on: Enterobacteria phage lambda; test: Ratio of idarubicin IC50 to compound IC50 for displacement of SYBR from phage lambda DNA
[20] = tested on: Enterobacteria phage lambda; test: Ratio of doxorubicin IC50 to compound IC50 for displacement of SYBR from phage lambda DNA

Compound: C[C@@H]1O[C@@H](OCc2cc(O)c3c(c2)C(=O)c2cccc(O)c2C3=O)C[C@H](N)[C@H]1O
- Drug uptake [1]: Not Active
- IC50 [2]: > 40 µM
- IC50 [3]: 6.8 µM
- IC50 (MCF7): 23.6 µM
- IC50 [4]: > 40 µM
- Drug uptake [5]: Not Active
- Drug uptake [6]: 67.12%
- Activity [7]: 100%
- IC50 (SK-OV-3): 11.1 µM
- Drug uptake [8]: Active
- IC50 [9]: 7.9 µM
- Activity (DA-3 [10]): Active

Compound: Cc1c(O)c2c(c(O)c1CO[C@H]1C[C@H](N)[C@@H](O)[C@H](C)O1)C(=O)c1ccccc1C2=O
- Drug uptake [1]: Not Active
- IC50 [2]: > 40 µM
- IC50 [3]: 17.7 µM
- IC50 (MCF7): 17.2 µM
- IC50 [4]: > 40 µM
- Drug uptake [5]: Not Active
- Drug uptake [6]: 84.48%
- IC50 (SK-OV-3): 16.3 µM
- Drug uptake [8]: Active
- IC50 [9]: 17.5 µM

Compound: COc1cccc2c1C(=O)c1c(O)c3c(c(O)c1C2=O)C[C@@](O)(C(C)=O)C[C@@H]3O[C@H]1C[C@H](N)[C@H](O)[C@H](C)O1 [DAUNORUBICIN]
- IC50 [2]: 0.14 µM
- IC50 [3]: 25.5 µM
- IC50 (MCF7): 33.9 µM
- IC50 [4]: 0.84 µM
- Drug uptake [11]: 83.19%
- Drug uptake [5]: Not Active
- Activity [7]: 80%
- IC50 (SK-OV-3): 20.6 µM
- IC50 [9]: 1.9 µM
- Activity (DA-3 [10]): Active

Compound: COc1cccc2c1C(=O)c1c(O)c3c(c(O)c1C2=O)C[C@@](O)(C(=O)CO)C[C@@H]3O[C@H]1C[C@H](N)[C@H](O)[C@H](C)O1 [DOXORUBICIN]
- Drug uptake [1]: Not Active
- IC50 [2]: 0.73 µM
- Drug uptake [12]: Active
- IC50 [3]: > 60 µM
- Drug uptake [13]: Active
- IC50 (MCF7): > 60 µM
- IC50 [4]: 0.6 µM
- Drug uptake [14]: Active
- Drug uptake [11]: 27.55%
- Drug uptake [5]: 41.43%
- Activity (DA-3 [15]): inactive
- IC50 (SK-OV-3): 55.7 µM
- Ratio IC50 [16]: 3
- Activity [17]: 12%
- IC50 [9]: 4 µM

Compound: CC(=O)[C@]1(O)Cc2c(O)c3c(c(O)c2[C@@H](O[C@H]2C[C@H](N)[C@H](O)[C@H](C)O2)C1)C(=O)c1ccccc1C3=O [IDARUBICIN]
- Drug uptake [1]: Not Active
- IC50 [2]: 0.89 µM
- IC50 [3]: 3.2 µM
- IC50 (MCF7): 7.3 µM
- Activity (DA-3 [18]): Active
- IC50 [4]: 1.97 µM
- Drug uptake [11]: 83.2%
- Ratio IC50 [19]: 5
- IC50 (SK-OV-3): 4.5 µM
- Ratio IC50 [16]: 3
- Ratio IC50 [20]: 5
- IC50 [9]: 2.3 µM
